Experimental findings from PMC9071996 (RSC Advances, 2019) are described below.

Assay [1] deals with MDA-MB-231 cells. The assay can be described thus: MTS cytotoxicity assay, MDA-MB-231. The note with it: Homo sapiens, MDA-MB-231, 72 h, read-out: IC50 (μM) MBA-MD-231. The assay is classed as cell-based. The method, boiled down:
(§1)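 MTS viability assay in A549, MDA-MB-231 and RPMI-8226 human cancer cells. All compounds were first screened at 10 and 50 μM. Compounds that crossed a set viability threshold in this screen went on to IC50 determination.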
On the technique in general: Tetrazolium dyes change colour on reduction, which living cells bring about.

For the next assay, the system named is RPMI-8226 cells. Nature of the assay: MTS cytotoxicity assay, RPMI-8226. The note with it: Homo sapiens, RPMI-8226, 72 h, read-out: IC50 (μM) RPMI-8226. The assay is classed as cell-based. The method, boiled down:
as §1

The subject of another assay is A549 cells. The assay can be described thus: MTS cytotoxicity assay, A549. Format: cell-based. The note with it: Homo sapiens, A549, 72 h, read-out: IC50 (μM) A549. The procedure, abridged: as §1
Another assay deals with GES-1 cells. Nature of the assay: MTS cytotoxicity assay, normal GES-1 cells. The assay is classed as cell-based. The note with it: Homo sapiens, GES1, 72 h, read-out: IC50 (μM) GES-1.
For assay [2], the system named is MDA-MB-231 cells. Nature of the assay: Cell cycle assay. Format: cell-based, human. The note with it: 72 h, control 56.86%. The method, boiled down: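 Test compound applied to MDA-MB-231 cells at 2.5, 5 and 10 μM for 72 h. Cells stained with propidium iodide, and DNA content measured by flow cytometry. Percentages of cells in each cell-cycle phase were calculated against an untreated control.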

Assay [3] relates to MDA-MB-231 cells. Nature of the assay: Annexin V-APC/7-AAD apoptosis assay. Format: cell-based, human. The note with it: 72 h, control 1.98%. The method, boiled down: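 MDA-MB-231 cells exposed to test compound at 2.5, 5 or 10 μM for 72 h, with untreated cells as control. Cells then double-stained with Annexin V-APC and 7-AAD and analysed by flow cytometry. Annexin V+/7-AAD− cells scored as early apoptotic. 7-AAD-positive Annexin V+ cells scored as late apoptotic. Results shown as dot-plot quadrants and a histogram.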

Assay [4] concerns MDA-MB-231 cells. The assay can be described thus: Intracellular ROS level. The assay is classed as cell-based, human.
The test system of assay [5] is MDA-MB-231 cells. Nature of the assay: Mitochondrial membrane potential assay. Format: cell-based, human. The note with it: 72 h, control 3.9%. The method, boiled down: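 Mitochondrial membrane potential measured by flow cytometry in MDA-MB-231 cells after 72 h with test compound at 2.5, 5 or 10 μM, against an untreated control. Red and green fluorescent populations were quantified. The green-fluorescent fraction was taken as cells with collapsed ΔΨm.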

Assay [6] has as its system MDA-MB-231 cells. The assay can be described thus: Western blot of apoptosis related proteins. The assay is classed as cell-based, human. The note with it: 2.5, 5 and 10 μM, 72 h, vs control. The method, boiled down:
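Western blot on lysates of MDA-MB-231 cells treated for 72 h with test compound at 2.5, 5 and 10 μM, compared with untreated control. Proteins probed: Bcl-2, Bax, cytochrome C and caspase-3. β-actin served as internal reference, and band levels were analysed statistically.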
In general terms: Immunoblotting shows a protein as a band on a membrane.

Broadly, the IC50 is the concentration at which inhibition is half-maximal. As to `CC12CCC(c3c(-c4ccc(Cl)cc4)nc(N)nc31)C2(C)C` (stereo not shown) [Compound 3f, 4-(4-Chlorophenyl)-8,9,9-trimethyl-5,6,7,8-tetrahydro-5,8-methanoquinazolin-2-amine], the IC50 in the assay on MDA-MB-231 cells [1] was 5 ± 0.14 µM; in the assay with RPMI-8226 cells, 8.64 ± 0.24 µM; in the assay on A549 cells it was 7.65 ± 0.21 µM; with GES-1 cells, above 50 µM. The entries for the “percentage of cells in G0/G1 phase” value with MDA-MB-231 cells [2] (2.5 μM), in the assay with MDA-MB-231 cells [2] (5 μM) and in the assay on MDA-MB-231 cells [2] (10 μM) were 64.89%, 78.02% and 81.72%, respectively. Also, the results for the “Apoptosis rate (%) (total early and late)” value in the assay on MDA-MB-231 cells [3] (2.5 μM) and in the assay on MDA-MB-231 cells [3] (10 μM) were 9.47% and 57.9%, respectively. Also, in the assay with MDA-MB-231 cells [4] (10.0 μM, 72 h, control 5.13%), the “level of ROS (DCFH-DA positive cells)” value stood at 63.4%. Also, the “increase of ROS level in comparison to the control group” value with MDA-MB-231 cells [4] (10 μM, 63.4% vs control 5.13%) is reported as around 12 times. Further, the “Percentage (%) green fluorescence (cells with a collapsed ΔΨm)” value was 10.4% with MDA-MB-231 cells [5] (2.5 μM), 33.6% in the assay with MDA-MB-231 cells [5] (5 μM) and 53.2% in the assay with MDA-MB-231 cells [5] (10 μM). Besides, in the assay with MDA-MB-231 cells [6], the “expression of anti-apoptosis protein Bcl-2” value was “downregulated dose-dependently”. Moreover, in the assay with MDA-MB-231 cells [6], the “expression of caspase-3” value is reported as “upregulation”. In the assay with MDA-MB-231 cells [6], the “expression of cytochrome C” value is on record as “upregulation”. The “expression of pro-apoptotic protein Bax” value in the assay with MDA-MB-231 cells [6] is “up-regulated”.

Regarding `COc1ccccc1-c1nc(N)nc2c1C1CCC2(C)C1(C)C` (stereo not shown) [Compound 3m, 4-(2-Methoxyphenyl)-8,9,9-trimethyl-5,6,7,8-tetrahydro-5,8-methanoquinazolin-2-amine], the IC50 with MDA-MB-231 cells [1], with RPMI-8226 cells, in the assay on A549 cells and with GES-1 cells was above 50 µM each time.

Turning to `COc1cccc(-c2nc(N)nc3c2C2CCC3(C)C2(C)C)c1` (stereo not shown) [Compound 3n, 4-(3-Methoxyphenyl)-8,9,9-trimethyl-5,6,7,8-tetrahydro-5,8-methanoquinazolin-2-amine], the IC50 in the assay with MDA-MB-231 cells [1], in the assay on RPMI-8226 cells, with A549 cells and with GES-1 cells was above 50 µM in each case.

Consider `COc1ccc(-c2nc(N)nc3c2C2CCC3(C)C2(C)C)cc1` (stereo not shown) [Compound 3o, 4-(4-Methoxyphenyl)-8,9,9-trimethyl-5,6,7,8-tetrahydro-5,8-methanoquinazolin-2-amine], for which the 50% inhibitory concentration (IC50) in the assay on MDA-MB-231 cells [1], in the assay on RPMI-8226 cells, with A549 cells and in the assay on GES-1 cells was above 50 µM throughout.

Turning to `CC12CCC(c3c(-c4ccccc4O)nc(N)nc31)C2(C)C` (stereo not shown) [Compound 3p, 2-(2-Amino-8,9,9-trimethyl-5,6,7,8-tetrahydro-5,8-methanoquinazolin-4-yl)phenol], the IC50 with MDA-MB-231 cells [1] is 16.3 ± 0.26 µM; in the assay with RPMI-8226 cells, above 50 µM; with A549 cells, 14 ± 0.16 µM; in the assay with GES-1 cells, above 50 µM.

`CC12CCC(c3c(-c4cccc(O)c4)nc(N)nc31)C2(C)C` (stereo not shown) [Compound 3q, 3-(2-Amino-8,9,9-trimethyl-5,6,7,8-tetrahydro-5,8-methanoquinazolin-4-yl)phenol]: the IC50 in the assay on MDA-MB-231 cells [1], in the assay on RPMI-8226 cells, with A549 cells and in the assay on GES-1 cells was above 50 µM throughout.

For the compound `CC12CCC(c3c(-c4ccc(O)cc4)nc(N)nc31)C2(C)C` (stereo not shown) [Compound 3r, 4-(2-Amino-8,9,9-trimethyl-5,6,7,8-tetrahydro-5,8-methanoquinazolin-4-yl)phenol], the IC50 with MDA-MB-231 cells [1], with RPMI-8226 cells, in the assay on A549 cells and in the assay with GES-1 cells was above 50 µM each time.

Regarding `CC12CCC(c3c(-c4ccccn4)nc(N)nc31)C2(C)C` (stereo not shown) [Compound 3s, 8,9,9-Trimethyl-4-(pyridin-2-yl)-5,6,7,8-tetrahydro-5,8-methanoquinazolin-2-amine], the IC50 with MDA-MB-231 cells [1], in the assay with RPMI-8226 cells, with A549 cells and in the assay with GES-1 cells was above 50 µM throughout.

In the case of `CC12CCC(c3c(-c4cccnc4)nc(N)nc31)C2(C)C` (stereo not shown) [Compound 3t, 8,9,9-Trimethyl-4-(pyridin-3-yl)-5,6,7,8-tetrahydro-5,8-methanoquinazolin-2-amine], the IC50 in the assay with MDA-MB-231 cells [1], in the assay with RPMI-8226 cells, in the assay with A549 cells and with GES-1 cells was above 50 µM each time.

Regarding `CC12CCC(c3c(-c4ccncc4)nc(N)nc31)C2(C)C` (stereo not shown) [Compound 3u, 8,9,9-Trimethyl-4-(pyridin-4-yl)-5,6,7,8-tetrahydro-5,8-methanoquinazolin-2-amine], the IC50 in the assay on MDA-MB-231 cells [1], with RPMI-8226 cells, in the assay on A549 cells and in the assay with GES-1 cells was above 50 µM each time.

Take `CN(C)c1ccc(-c2nc(N)nc3c2C2CCC3(C)C2(C)C)cc1` (stereo not shown) [Compound 3v, 4-(4-(Dimethylamino)phenyl)-8,9,9-trimethyl-5,6,7,8-tetrahydro-5,8-methanoquinazolin-2-amine]: the half-inhibitory concentration (IC50) in the assay with MDA-MB-231 cells [1], in the assay with RPMI-8226 cells, in the assay with A549 cells and in the assay with GES-1 cells was above 50 µM each time.

Regarding `CC12CCC(c3c(-c4ccc([N+](=O)[O-])cc4)nc(N)nc31)C2(C)C` (stereo not shown) [Compound 3w, 8,9,9-Trimethyl-4-(4-nitrophenyl)-5,6,7,8-tetrahydro-5,8-methanoquinazolin-2-amine], the IC50 is 6.21 ± 0.14 µM in the assay with MDA-MB-231 cells [1], 9.58 ± 0.11 µM in the assay on RPMI-8226 cells, 10.84 ± 0.09 µM with A549 cells and above 50 µM with GES-1 cells.

For `CC12CCC(c3c(-c4ccccc4)nc(N)nc31)C2(C)C` (stereo not shown) [Compound 3x, 8,9,9-Trimethyl-4-phenyl-5,6,7,8-tetrahydro-5,8-methanoquinazolin-2-amine], the 50% inhibitory concentration (IC50) in the assay with MDA-MB-231 cells [1] was 29.88 ± 0.16 µM; with RPMI-8226 cells it was above 50 µM; in the assay on A549 cells it was above 50 µM; in the assay with GES-1 cells it was above 50 µM.

For the compound `COc1cc([C@@H]2c3cc4c(cc3[C@@H](O[C@@H]3O[C@@H]5CO[C@@H](C)O[C@H]5[C@H](O)[C@H]3O)[C@H]3COC(=O)[C@H]23)OCO4)cc(OC)c1O` [Etoposide, reference compound], the IC50 with MDA-MB-231 cells [1] came out at 3.97 ± 0.45 µM; in the assay with RPMI-8226 cells it was 1.92 ± 0.17 µM; in the assay on A549 cells, 10.9 ± 0.79 µM; in the assay with GES-1 cells, 8.89 ± 0.7 µM.
